Data set [1] can be described thus: melting temperature; fluorescence melt of hairpins on a sequencing array, two-state fit, raised by 9.35 °C to match UV melts. As to conditions: sodium 0.088 M. Put shortly: (§1)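 Cy3 signals were normalised both to pre-quench Cy3 and to control constructs. They came from library hairpins carrying annealed Cy3 and quencher oligos on a sequenced MiSeq flow cell, imaged in 50 mM Na-HEPES pH 8.0, 25 mM NaCl, in 2.5 °C steps up to 60 °C. Bootstrapped two-state fits gave melting temperature and folding enthalpy, and four replicates were combined by inverse variance. Fitted temperatures were then raised by 9.35 °C to match UV melts.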

Data set [2] is described as follows: folding enthalpy; higher = less favourable; fluorescence melt of hairpins on a sequencing array, two-state fit. As to conditions: sodium 0.088 M. Put shortly: as §1

In the case of GAGTCGAAAGACTC (((((....))))), the Tm in data set [1] came to 60.8 °C. Further, the folding enthalpy in data set [2] was -123 kJ/mol.

As for GAGTCGACGAAAGTCCTC (((..(((....)))))), the Tm in data set [1] was 26.6 °C. Moreover, in data set [2], the folding enthalpy is -41 kJ/mol.

As to GAGTCGGGAAACCAACTC ((((.((....)).)))), the Tm in data set [1] worked out at 38.9 °C. Further, the folding enthalpy in data set [2] is -129 kJ/mol.

Consider GAGTCGGGAAACTGACTC (((((.(....).))))), for which the Tm in data set [1] was determined as 52.6 °C. Also, the folding enthalpy in data set [2] is -168 kJ/mol.

Turning to GAGTCTGAAAAGACTC ((((((....)))))), the Tm in data set [1] worked out at 59 °C. Moreover, the folding enthalpy in data set [2] was -159 kJ/mol.

As for GAGTCTGGAAACAGATTC ((.((((....)))).)), the Tm in data set [1] came out at 40.9 °C. For the same sequence, the folding enthalpy in data set [2] was -110 kJ/mol.

GAGTGACCGAAAGGTCTC (((..(((....)))))): the Tm in data set [1] amounted to 35 °C. Moreover, the folding enthalpy in data set [2] is -41.3 kJ/mol.

As for GAGTGACGAAAGTCTCTC (((.(((....))).))), in data set [1], the Tm came to 50.9 °C. Besides, the folding enthalpy in data set [2] was -135 kJ/mol.

For GAGTGAGGAAACTCACTC (((((((....))))))), the Tm in data set [1] came to 61.6 °C. The folding enthalpy in data set [2] was -170 kJ/mol.

In the case of GAGTGAGGAAACTTGCTC (((..((....))..))), the Tm in data set [1] stood at 37.5 °C. Further, the folding enthalpy in data set [2] was -53.9 kJ/mol.

On to GAGTGCGAAAGCAACTC ((((((....))).))), for which the Tm in data set [1] stood at 59 °C. Further, in data set [2], the folding enthalpy is -78.5 kJ/mol.

For the sequence GAGTGCGGAAACGCACCC (.(((((....))))).), the Tm in data set [1] came to 45.8 °C. Moreover, the folding enthalpy in data set [2] was -36.7 kJ/mol.

For GAGTGGAAACACTC (((((....))))), the Tm in data set [1] stood at 51 °C. Besides, the folding enthalpy in data set [2] is -124 kJ/mol.

Consider GAGTGGACGAAAGTCCTC (((..(((....)))))), for which the Tm in data set [1] was 36 °C. Besides, the folding enthalpy in data set [2] is -40.7 kJ/mol.

Take GAGTGGCCGAAAGGCCTC (((..(((....)))))): the Tm in data set [1] is 38.3 °C. Also, the folding enthalpy in data set [2] was -29 kJ/mol.

Turning to GAGTGGCGAAAGCCCTC (((.(((....)))))), in data set [1], the Tm is 51.3 °C. The folding enthalpy in data set [2] is -68.5 kJ/mol.

On to GAGTGGGGAAACCCATTC ((.((((....)))).)), for which the Tm in data set [1] is 42.5 °C. For the same sequence, the folding enthalpy in data set [2] is -114 kJ/mol.

As to GAGTGGGGAAACTCACTC (((((.(....).))))), in data set [1], the Tm is 49.2 °C. Besides, the folding enthalpy in data set [2] is -171 kJ/mol.

Consider GAGTGGGGAAACTCGCTC (((.(.(....).).))), for which the Tm in data set [1] came out at 40.4 °C. Also, the folding enthalpy in data set [2] is -124 kJ/mol.

As to GAGTGTGAAAACACTC ((((((....)))))), the Tm in data set [1] turned out to be 60.9 °C. Further, the folding enthalpy in data set [2] is -146 kJ/mol.

Consider GAGTGTGGAAACACGCTC (((.(((....))).))), for which, in data set [1], the Tm worked out at 54.5 °C. Moreover, in data set [2], the folding enthalpy was -113 kJ/mol.

Take GAGTGTGGAAACGCACTC (((((.(....).))))): the Tm in data set [1] was 52.8 °C. Also, the folding enthalpy in data set [2] is -176 kJ/mol.

For the sequence GAGTTGCCGAAAGGCCTC (((..(((....)))))), the Tm in data set [1] is 34.9 °C. Also, the folding enthalpy in data set [2] was -41.7 kJ/mol.

As to GAGTTGCGAAAGCACCTC (((.(((....))).))), the Tm in data set [1] is 47 °C. The folding enthalpy in data set [2] was -110 kJ/mol.

GAGTTGCGAAAGCACTC (((.(((....)))))): the Tm in data set [1] amounted to 53.9 °C. The folding enthalpy in data set [2] is -90.8 kJ/mol.

For GAGTTGGAAACAACTC ((((((....)))))), the Tm in data set [1] came out at 57.3 °C. Also, in data set [2], the folding enthalpy is -145 kJ/mol.

For GAGTTGGGAAACCAACCC (.(((((....))))).), in data set [1], the Tm turned out to be 40.5 °C. Also, the folding enthalpy in data set [2] was -57.5 kJ/mol.

In the case of GAGTTGGGAAACCAACTC (((((((....))))))), in data set [1], the Tm was 62 °C. Moreover, the folding enthalpy in data set [2] is -165 kJ/mol.

In the case of GAGTTGGGAAACTGACTC ((((..(....)..)))), in data set [1], the Tm turned out to be 34.4 °C. Moreover, the folding enthalpy in data set [2] was -112 kJ/mol.

Consider GAGTTTGGAAACAAGCTC (((.(((....))).))), for which the Tm in data set [1] came out at 44.5 °C. Also, the folding enthalpy in data set [2] is -146 kJ/mol.

With GATAAACGAAAGTTATC (((.(((....)))))), the Tm in data set [1] was found to be 33.9 °C. In addition, the folding enthalpy in data set [2] was -63.3 kJ/mol.

Turning to GATAAACGAAAGTTCATC (((.(((....))).))), the Tm in data set [1] came to 29.2 °C. In addition, in data set [2], the folding enthalpy is -114 kJ/mol.

In the case of GATAACCGAAAGGTCATC (((.(((....))).))), the Tm in data set [1] is 37.2 °C. Also, the folding enthalpy in data set [2] is -89.1 kJ/mol.

Turning to GATAACGAAAGTTATATC ((((((....)))..))), the Tm in data set [1] is 38.9 °C. The folding enthalpy in data set [2] is -67.1 kJ/mol.

Consider GATAACGGAAACGTTACC (.(((((....))))).), for which the Tm in data set [1] stood at 34 °C. In data set [2], the folding enthalpy is -68.9 kJ/mol.

As for GATAATGGAAACGTTATC (((((.(....).))))), the Tm in data set [1] stood at 34.6 °C. Also, the folding enthalpy in data set [2] is -123 kJ/mol.

Turning to GATACACCGAAAGGTATC (((..(((....)))))), in data set [1], the Tm was 30.3 °C. The folding enthalpy in data set [2] was -55.3 kJ/mol.

The values above are taken from the array DNA melting data of Ke et al. (doi:10.1101/2024.01.08.574731).
